Test results as given in ChEMBL document CHEMBL4024762, “Discovery of N-(3-Carbamoyl-5,5,7,7-tetramethyl-5,7-dihydro-4H-thieno[2,3-c]pyran-2-yl)-lH-pyrazole-5-carboxamide (GLPG1837), a Novel Potentiator Which Can Open Class III Mutant Cystic Fibrosis Transmembrane Conductance Regulator (CFTR) Channels to a High Extent” (J Med Chem, 2018).
Converted amounts (≈) assume the structure as drawn. The source made the active and inactive calls. No cut-off for these calls is given here.

What was measured:
[1] = Permeability across apical to basolateral side in MDCK cells; assay type: ADME, cell-based, Canis lupus familiaris; conditions: dog, read-out: permeability
[2] = Half life in rat at 1 mg/kg, iv; assay type: ADME, organism-based; conditions: in vivo
Outline: (§1)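 IV PK in rat and dog at 1 mg/kg. Cl, Cl,unb (L/h/kg), Vd (L/kg) and T1/2 (h) were derived from plasma levels.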

[3] = Clearance in rat at 1 mg/kg, iv; assay type: ADME, organism-based; conditions: in vivo; outline: as §1
[4] = Volume of distribution in dog at 1 mg/kg, iv; assay type: ADME, organism-based, Canis lupus familiaris; conditions: in vivo; outline: as §1
[5] = AUC in rat at 300 mg/kg, po; assay type: ADME, organism-based; conditions: in vivo
[6] = Unbound intrinsic clearance in rat hepatocytes; assay type: ADME, cell-based, Hepatocyte
Outline: (§2)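 Intrinsic clearance in liver microsomes or hepatocytes, corrected for non-specific binding using fraction unbound in microsomes (Fu,mic) or in hepatocyte incubations (Fu,inc).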

[7] = AUC in rat at 5 mg/kg, po; assay type: ADME, organism-based; conditions: in vivo
[8] = system: Cystic fibrosis transmembrane conductance regulator (Homo sapiens), P13569 [G178R]; assay: Potentiation of CFTR G178R mutant (unknown origin) expressed in HEK293 cells incubated for 10 mins in presence of forskolin measured for 2 mins by YFP halide assay relative to ivacaftor; assay type: cell-based
[9] = Unbound intrinsic clearance in human hepatocytes; assay type: ADME, cell-based, Hepatocyte
[10] = Oral bioavailability in dog at 5 mg/kg; assay type: ADME, organism-based, Canis lupus familiaris; conditions: in vivo
Outline: (§3)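 F% in rat and dog after a 5 mg/kg PO dose, referenced to the 1 mg/kg IV PK parameters.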

[11] = target: T1, Cystic fibrosis transmembrane conductance regulator (Homo sapiens, UniProt P13569, G551D); assay: Potentiation of CFTR G551D mutant in primary HBE cells assessed as increase in channel conductivity measured every 2 mins for 20 mins by TECC assay; assay type: cell-based
Outline: (§4)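 TECC on primary epithelia bathed both sides in NaCl Ringer, pH 7.4, at 37°C. Apical amiloride 100 µM; forskolin 10 µM apical and basolateral. One compound concentration per transwell. EC50 derived from the increase in Ieq. Duplicate or triplicate, mean ± SEM; 10 µM CFTRinh-172 used for specificity.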

[12] = Oral bioavailability in rat at 5 mg/kg; assay type: ADME, organism-based; conditions: in vivo; outline: as §3
[13] = Thermodynamic solubility of the compound at pH 7.4; assay type: physicochemical; conditions: buffer, read-out: Therm_solubility
[14] = Efflux ratio of permeability in MDCK cells; assay type: ADME, cell-based, Canis lupus familiaris; conditions: dog
[15] = Cmax in rat at 5 mg/kg, po; assay type: ADME, organism-based; set-up: dose 5 mg/kg, route oral; conditions: in vivo
[16] = Thermodynamic solubility of the compound at pH 3; assay type: physicochemical; conditions: buffer, read-out: Therm_solubility
Homo sapiens [17] = assay: Toxicity in human up to 800 mg, bid administered for 14 days; conditions: 336 h
[18] = Half life in dog at 1 mg/kg, iv; assay type: ADME, organism-based, Canis lupus familiaris; conditions: in vivo; outline: as §1
[19] = Clearance in dog at 1 mg/kg, iv; assay type: ADME, organism-based, Canis lupus familiaris; conditions: in vivo; outline: as §1
[20] = system: Cystic fibrosis transmembrane conductance regulator (Homo sapiens), P13569 [R117H]; assay: Potentiation of CFTR R117H mutant (unknown origin) expressed in HEK293 cells incubated for 10 mins in presence of forskolin measured for 2 mins by YFP halide assay relative to ivacaftor; assay type: cell-based
Homo sapiens [21] = assay: Toxicity in human up to 2000 mg administered as single dose
Cytochrome P450 2C9 = Cytochrome P450 2C9 (Homo sapiens, UniProt P11712); assay: Inhibition of CYP2C9 (unknown origin); assay type: ADME
Cytochrome P450 2C19 = Cytochrome P450 2C19 (Homo sapiens, UniProt P33261); assay: Inhibition of CYP2C19 (unknown origin); assay type: ADME
[22] = Unbound intrinsic clearance in rat microsomes; assay type: ADME, Microsome; outline: as §2
[23] = Volume of distribution in rat at 1 mg/kg, iv; assay type: ADME, organism-based; conditions: in vivo; outline: as §1
[24] = Cmax in rat at 300 mg/kg, po; assay type: ADME, organism-based; set-up: dose 300 mg/kg, route oral; conditions: in vivo
[25] = target: Voltage-gated inwardly rectifying potassium channel KCNH2 (Homo sapiens, UniProt Q12809); assay: Inhibition of human ERG by manual patch clamp method
[26] = Unbound intrinsic clearance in human microsomes; assay type: ADME, Microsome
Cytochrome P450 3A4 = Cytochrome P450 3A4 (Homo sapiens, UniProt P08684); assay: Inhibition of CYP3A4 (unknown origin); assay type: ADME
[27] = system: Cystic fibrosis transmembrane conductance regulator (Homo sapiens), P13569 [G551D]; assay: Potentiation of CFTR G551D mutant in primary HBE cells assessed as increase in channel conductivity measured every 2 mins for 20 mins by TECC assay relative to ivacaftor; assay type: cell-based
Cytochrome P450 2D6 = Cytochrome P450 2D6 (Homo sapiens, UniProt P10635); assay: Inhibition of CYP2D6 (unknown origin); assay type: ADME
[28] = system: Cystic fibrosis transmembrane conductance regulator (Homo sapiens), P13569 [S549N]; assay: Potentiation of CFTR S549N mutant (unknown origin) expressed in HEK293 cells incubated for 10 mins in presence of forskolin measured for 2 mins by YFP halide assay relative to ivacaftor; assay type: cell-based
[29] = system: Cystic fibrosis transmembrane conductance regulator (Homo sapiens), P13569 [G551D]; assay: (§5) Potentiation of CFTR G551D mutant (unknown origin) expressed in HEK293 cells incubated for 10 mins in presence of forskolin measured for 2 mins by YFP halide assay; assay type: cell-based; set-up: concentration or dose not given beside the values
Outline: (§6)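 HEK293 cells transfected with the mutant CFTR (G551D, G178R, S549N or R117H) and YFP (H148Q/I152L/F47L), seeded directly after transfection, then 24 h at 37°C. Treated 10 min at room temperature with 10 µM forskolin plus potentiator. Fluorescence read for 2 min across addition of NaI buffer (375 mM NaI). Activity = 1-(F/F0).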

[30] = target: T1, Cystic fibrosis transmembrane conductance regulator; assay: as §5; assay type: cell-based; outline: as §6
[31] = target: Cystic fibrosis transmembrane conductance regulator (Homo sapiens, UniProt P13569, F508DEL); assay: (§7) Potentiation of CFTR F508del mutant (unknown origin) expressed in human CFBE41o cells incubated for 10 mins in presence of forskolin measured for 7 secs by YFP halide assay; assay type: cell-based
Outline: (§8)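 CFBE41o- cells (CF bronchial line) transduced by adenovirus with F508del CFTR and YFP (H148Q/I152L/F47L). Cells held 24 h at 27°C, then treated 10 min at room temperature with 10 µM forskolin plus potentiator. YFP fluorescence read for 7 s across addition of NaI buffer (137 mM NaI). Activity = 1-(F/F0).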

[32] = system: Cystic fibrosis transmembrane conductance regulator (Homo sapiens), P13569 [F508del]; assay: as §7; assay type: cell-based; set-up: concentration or dose not given beside the values; outline: as §8
Rattus norvegicus = assay: Unbound clearance in rat at 1 mg/kg, iv; assay type: ADME, organism-based; conditions: in vivo; outline: as §1
Cytochrome P450 1A2 = target: T2, Cytochrome P450 1A2 (Homo sapiens, UniProt P05177); assay: Inhibition of CYP1A2 (unknown origin); assay type: ADME
T2 sequence (P05177 whole entry): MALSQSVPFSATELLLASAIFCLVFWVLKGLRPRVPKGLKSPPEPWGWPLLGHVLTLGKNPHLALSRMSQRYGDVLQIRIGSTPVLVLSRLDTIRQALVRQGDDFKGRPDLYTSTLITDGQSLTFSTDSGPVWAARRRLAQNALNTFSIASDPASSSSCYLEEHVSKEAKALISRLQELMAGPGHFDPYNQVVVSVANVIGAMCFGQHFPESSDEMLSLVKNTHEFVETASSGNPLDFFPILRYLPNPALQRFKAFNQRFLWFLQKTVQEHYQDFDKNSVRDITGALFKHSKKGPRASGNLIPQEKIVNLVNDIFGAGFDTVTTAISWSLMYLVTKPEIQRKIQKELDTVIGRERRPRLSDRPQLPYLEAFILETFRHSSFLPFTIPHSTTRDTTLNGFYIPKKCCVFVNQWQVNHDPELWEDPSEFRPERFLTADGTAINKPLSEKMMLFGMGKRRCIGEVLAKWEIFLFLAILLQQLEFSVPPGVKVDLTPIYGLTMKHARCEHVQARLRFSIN

Canis familiaris = assay: Unbound clearance in dog at 1 mg/kg, iv; assay type: ADME, organism-based, Canis lupus familiaris; conditions: in vivo; outline: as §1
[33] = system: Cystic fibrosis transmembrane conductance regulator (Homo sapiens), P13569 [F508del]; assay: Potentiation of CFTR F508del mutant in primary HBE cells assessed as increase in channel conductivity measured every 2 mins for 20 mins by TECC assay; assay type: cell-based; outline: as §4

Sequence of Cystic fibrosis transmembrane conductance regulator (Homo sapiens), P13569 [F508del] (P13569 as listed by the source): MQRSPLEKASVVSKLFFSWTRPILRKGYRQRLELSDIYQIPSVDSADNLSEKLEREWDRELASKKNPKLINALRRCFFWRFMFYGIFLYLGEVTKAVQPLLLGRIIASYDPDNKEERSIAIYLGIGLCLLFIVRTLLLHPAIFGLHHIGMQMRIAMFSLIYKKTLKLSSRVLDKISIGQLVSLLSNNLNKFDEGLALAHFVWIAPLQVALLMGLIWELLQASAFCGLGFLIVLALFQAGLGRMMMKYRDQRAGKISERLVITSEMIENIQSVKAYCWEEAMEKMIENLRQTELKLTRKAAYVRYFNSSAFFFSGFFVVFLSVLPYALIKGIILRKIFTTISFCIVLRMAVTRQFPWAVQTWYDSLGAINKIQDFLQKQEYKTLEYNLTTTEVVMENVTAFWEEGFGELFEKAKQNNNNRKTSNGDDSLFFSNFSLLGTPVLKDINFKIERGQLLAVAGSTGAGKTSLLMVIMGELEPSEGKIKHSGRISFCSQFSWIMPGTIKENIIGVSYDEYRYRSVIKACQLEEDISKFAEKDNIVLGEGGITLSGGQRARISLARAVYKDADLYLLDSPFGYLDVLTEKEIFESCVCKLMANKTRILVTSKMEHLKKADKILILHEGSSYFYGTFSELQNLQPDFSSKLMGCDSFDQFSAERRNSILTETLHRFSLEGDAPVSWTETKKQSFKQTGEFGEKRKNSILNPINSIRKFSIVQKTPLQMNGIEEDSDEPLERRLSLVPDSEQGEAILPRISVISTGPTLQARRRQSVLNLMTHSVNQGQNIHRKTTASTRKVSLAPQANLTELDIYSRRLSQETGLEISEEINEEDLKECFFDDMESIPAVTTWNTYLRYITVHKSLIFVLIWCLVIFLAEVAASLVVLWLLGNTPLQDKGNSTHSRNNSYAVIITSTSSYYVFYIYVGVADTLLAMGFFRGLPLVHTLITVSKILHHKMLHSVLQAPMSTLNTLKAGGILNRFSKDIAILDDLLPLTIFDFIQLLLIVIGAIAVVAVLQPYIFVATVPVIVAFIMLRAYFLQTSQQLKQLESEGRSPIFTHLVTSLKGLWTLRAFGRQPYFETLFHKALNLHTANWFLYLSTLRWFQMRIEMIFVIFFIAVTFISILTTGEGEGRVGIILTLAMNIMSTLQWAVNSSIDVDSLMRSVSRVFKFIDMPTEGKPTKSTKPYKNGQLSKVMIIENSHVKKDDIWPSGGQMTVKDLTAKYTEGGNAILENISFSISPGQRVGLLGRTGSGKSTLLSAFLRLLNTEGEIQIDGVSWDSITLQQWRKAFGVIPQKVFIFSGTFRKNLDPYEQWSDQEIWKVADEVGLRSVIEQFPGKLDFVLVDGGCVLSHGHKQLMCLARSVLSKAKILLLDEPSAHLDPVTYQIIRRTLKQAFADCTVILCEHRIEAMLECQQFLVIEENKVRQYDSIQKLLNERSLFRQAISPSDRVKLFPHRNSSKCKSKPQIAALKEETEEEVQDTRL
Sequence of Cystic fibrosis transmembrane conductance regulator (Homo sapiens), P13569 [G551D] (P13569 whole entry G551D): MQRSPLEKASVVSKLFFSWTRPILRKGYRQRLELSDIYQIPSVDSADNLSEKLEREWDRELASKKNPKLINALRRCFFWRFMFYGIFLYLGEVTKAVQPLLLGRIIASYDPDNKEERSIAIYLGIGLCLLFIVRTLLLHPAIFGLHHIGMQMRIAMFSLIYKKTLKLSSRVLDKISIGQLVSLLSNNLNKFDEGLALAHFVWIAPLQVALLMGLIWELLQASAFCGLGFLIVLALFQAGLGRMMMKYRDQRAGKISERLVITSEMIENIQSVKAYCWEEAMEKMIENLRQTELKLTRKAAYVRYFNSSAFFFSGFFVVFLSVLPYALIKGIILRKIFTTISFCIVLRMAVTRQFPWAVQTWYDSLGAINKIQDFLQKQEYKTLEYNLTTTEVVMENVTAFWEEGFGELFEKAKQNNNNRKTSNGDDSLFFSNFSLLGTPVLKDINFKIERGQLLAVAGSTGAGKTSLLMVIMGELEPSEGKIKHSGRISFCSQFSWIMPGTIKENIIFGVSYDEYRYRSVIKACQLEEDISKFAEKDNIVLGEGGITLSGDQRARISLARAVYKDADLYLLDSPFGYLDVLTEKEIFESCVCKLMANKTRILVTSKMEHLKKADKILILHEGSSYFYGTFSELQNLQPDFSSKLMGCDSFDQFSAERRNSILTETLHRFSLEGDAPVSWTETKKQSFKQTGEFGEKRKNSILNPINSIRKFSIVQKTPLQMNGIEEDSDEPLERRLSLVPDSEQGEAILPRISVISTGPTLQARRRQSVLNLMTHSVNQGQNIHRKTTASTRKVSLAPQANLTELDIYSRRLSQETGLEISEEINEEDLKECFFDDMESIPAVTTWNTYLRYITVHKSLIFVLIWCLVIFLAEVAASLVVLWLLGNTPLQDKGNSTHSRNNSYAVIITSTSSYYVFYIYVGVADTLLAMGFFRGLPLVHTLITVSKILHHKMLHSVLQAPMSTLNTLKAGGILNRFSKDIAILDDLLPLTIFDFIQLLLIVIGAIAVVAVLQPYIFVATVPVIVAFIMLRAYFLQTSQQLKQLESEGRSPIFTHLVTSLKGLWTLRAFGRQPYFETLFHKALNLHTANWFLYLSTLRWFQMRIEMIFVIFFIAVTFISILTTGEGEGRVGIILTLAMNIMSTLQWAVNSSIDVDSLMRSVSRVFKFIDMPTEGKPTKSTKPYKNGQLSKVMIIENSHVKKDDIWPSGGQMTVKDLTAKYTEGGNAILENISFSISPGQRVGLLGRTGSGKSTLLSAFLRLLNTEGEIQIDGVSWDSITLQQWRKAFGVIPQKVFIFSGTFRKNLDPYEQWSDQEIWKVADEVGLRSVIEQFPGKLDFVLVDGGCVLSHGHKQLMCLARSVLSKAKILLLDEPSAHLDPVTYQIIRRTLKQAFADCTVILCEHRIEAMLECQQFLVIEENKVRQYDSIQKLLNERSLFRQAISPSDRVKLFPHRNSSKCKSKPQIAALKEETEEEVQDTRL
T1 sequence (P13569 whole entry G551D): as above
Sequence of Voltage-gated inwardly rectifying potassium channel KCNH2 (Q12809 whole entry): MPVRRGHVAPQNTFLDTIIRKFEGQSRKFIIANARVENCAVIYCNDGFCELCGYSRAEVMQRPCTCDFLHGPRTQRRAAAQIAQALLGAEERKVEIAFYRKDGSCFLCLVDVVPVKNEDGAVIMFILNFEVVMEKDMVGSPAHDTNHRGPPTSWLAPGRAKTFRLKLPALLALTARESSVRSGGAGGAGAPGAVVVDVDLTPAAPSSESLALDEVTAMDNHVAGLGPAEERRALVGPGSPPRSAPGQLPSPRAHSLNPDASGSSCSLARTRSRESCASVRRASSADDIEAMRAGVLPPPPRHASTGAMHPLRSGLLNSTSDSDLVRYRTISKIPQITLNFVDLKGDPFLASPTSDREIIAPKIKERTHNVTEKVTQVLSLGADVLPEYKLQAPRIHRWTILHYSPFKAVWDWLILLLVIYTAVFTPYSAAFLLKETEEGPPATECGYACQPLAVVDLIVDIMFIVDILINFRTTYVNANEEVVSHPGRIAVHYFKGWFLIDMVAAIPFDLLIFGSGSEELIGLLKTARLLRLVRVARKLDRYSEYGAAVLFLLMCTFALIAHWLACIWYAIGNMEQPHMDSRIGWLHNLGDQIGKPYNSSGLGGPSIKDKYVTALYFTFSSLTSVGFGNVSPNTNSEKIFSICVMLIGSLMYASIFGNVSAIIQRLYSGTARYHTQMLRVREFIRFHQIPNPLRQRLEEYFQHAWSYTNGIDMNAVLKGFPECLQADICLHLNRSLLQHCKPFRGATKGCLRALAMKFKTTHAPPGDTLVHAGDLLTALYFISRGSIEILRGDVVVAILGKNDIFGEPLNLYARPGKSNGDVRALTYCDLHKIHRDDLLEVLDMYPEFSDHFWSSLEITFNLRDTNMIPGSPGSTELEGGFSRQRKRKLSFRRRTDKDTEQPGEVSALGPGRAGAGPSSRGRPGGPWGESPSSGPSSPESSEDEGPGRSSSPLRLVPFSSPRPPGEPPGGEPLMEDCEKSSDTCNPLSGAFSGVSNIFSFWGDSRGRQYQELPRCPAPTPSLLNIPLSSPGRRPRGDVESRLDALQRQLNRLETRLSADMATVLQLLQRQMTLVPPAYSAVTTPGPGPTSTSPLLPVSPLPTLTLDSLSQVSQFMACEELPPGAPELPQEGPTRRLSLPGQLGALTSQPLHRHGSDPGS
Sequence of Cystic fibrosis transmembrane conductance regulator (Homo sapiens, UniProt P13569, F508DEL) (P13569 as listed by the source): as the sequence (P13569 as listed by the source) above
Sequence of Cystic fibrosis transmembrane conductance regulator (Homo sapiens), P13569 [S549N] (P13569 whole entry S549N): as the sequence (P13569 whole entry G551D) above, with S549N, D551G counted along it
Sequence of Cytochrome P450 2C9 (P11712 whole entry): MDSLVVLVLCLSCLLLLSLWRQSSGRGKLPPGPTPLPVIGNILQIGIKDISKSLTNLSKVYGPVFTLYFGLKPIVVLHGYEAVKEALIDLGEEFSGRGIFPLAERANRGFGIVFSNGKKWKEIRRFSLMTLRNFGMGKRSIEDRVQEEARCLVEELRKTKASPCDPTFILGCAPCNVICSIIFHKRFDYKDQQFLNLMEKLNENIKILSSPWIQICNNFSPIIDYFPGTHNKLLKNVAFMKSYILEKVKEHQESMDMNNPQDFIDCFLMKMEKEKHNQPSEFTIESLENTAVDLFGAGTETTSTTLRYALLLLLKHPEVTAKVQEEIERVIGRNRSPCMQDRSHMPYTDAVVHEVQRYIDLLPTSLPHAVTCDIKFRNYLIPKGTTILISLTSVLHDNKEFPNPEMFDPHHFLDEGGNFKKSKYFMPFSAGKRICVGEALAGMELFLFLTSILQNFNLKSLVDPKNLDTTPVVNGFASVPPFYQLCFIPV
Sequence of Cystic fibrosis transmembrane conductance regulator (Homo sapiens), P13569 [G178R] (P13569 whole entry G178R): as the sequence (P13569 whole entry G551D) above, with G178R, D551G counted along it
Sequence of Cystic fibrosis transmembrane conductance regulator (Homo sapiens), P13569 [R117H] (P13569 whole entry R117H): as the sequence (P13569 whole entry G551D) above, with R117H, D551G counted along it

CC1(C)Cc2c(sc(NC(=O)c3ccn[nH]3)c2C(N)=O)C(C)(C)O1
Papp A→B [1]: 11 ×10⁻⁶ cm/s | half-life [2]: 1.84 h | clearance [3]: 32 mL/min/kg | Vd [4]: 1.4 L/kg | AUC [5]: 68200 ng·h/mL | CL free [6]: 95 mL/min/kg | AUC [7]: 1540 ng·h/mL | Efficacy [8]: 158% | CL free [9]: 30 mL/min/kg | bioavailability [10]: > 100% | EC50 [11]: 0.181 µM | bioavailability [12]: 67% | solubility thermodynamic [13]: 8.6 µM (≈ 3 µg/mL) | efflux ratio [14]: 2.6 | Cmax [15]: 331 ng/mL | solubility thermodynamic [16]: 11 µM (≈ 3.83 µg/mL) | Activity (Homo sapiens [17]): Non-Toxic | half-life [18]: 3 h | clearance [19]: 5.33 mL/min/kg | Efficacy [20]: 119% | Activity (Homo sapiens [21]): Non-Toxic | EC50 (Cytochrome P450 2C9): > 100 µM | EC50 (Cytochrome P450 2C19): > 100 µM | CL free [22]: 28.3 mL/min/kg | Vd [23]: 4.8 L/kg | Cmax [24]: 4670 ng/mL | EC50 [25]: > 33 µM | CL free [26]: 18.3 mL/min/kg | EC50 (Cytochrome P450 3A4): > 100 µM | Activity [27]: 200% | EC50 (Cytochrome P450 2D6): > 100 µM | Efficacy [28]: 143% | Activity [29]: 103% | EC50 [30]: 0.339 µM | EC50 [31]: 0.003 µM | Activity [32]: 105% | CL free (Rattus norvegicus): 400 mL/min/kg | EC50 (Cytochrome P450 1A2): > 100 µM | CL free (Canis familiaris): 107 mL/min/kg | Activity [33]: Active
